# Laboratory results: ChEMBL document CHEMBL1147446, “Antagonists of human CCR5 receptor containing 4-(pyrazolyl)piperidine side chains. Part 3: SAR studies on the benzylpyrazole segment” (Bioorg Med Chem Lett, 2004)
# pIC50: −log10 of the molar value.
# Experiments:
# [1] = biological target: C-C chemokine receptor type 5 (Homo sapiens, UniProt P51681); experiment: Inhibitory concentration for displacement of [125I]-MIP-1 alpha from recombinant human CC chemokine receptor 5 (CCR5) expressed in CHO cell; assay type: cell-based
# C-C chemokine receptor type 5, sequence (P51681 whole entry): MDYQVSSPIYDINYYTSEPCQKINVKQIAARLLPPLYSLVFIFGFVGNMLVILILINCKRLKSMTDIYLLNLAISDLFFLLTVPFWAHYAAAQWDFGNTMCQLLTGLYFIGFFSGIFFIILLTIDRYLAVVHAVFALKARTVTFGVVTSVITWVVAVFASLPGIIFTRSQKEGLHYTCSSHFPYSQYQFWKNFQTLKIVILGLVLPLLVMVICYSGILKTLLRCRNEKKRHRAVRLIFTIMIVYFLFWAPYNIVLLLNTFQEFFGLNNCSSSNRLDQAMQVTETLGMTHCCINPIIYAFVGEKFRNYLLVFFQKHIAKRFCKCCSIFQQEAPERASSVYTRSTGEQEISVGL
# Procedure, shortened: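 Competitive binding to CCR5 on CHO cell membranes, read as displacement of [125I]-labeled MIP-1α. IC50 values are means of triplicate determinations. Standard errors were normally <15% within an assay. Assay-to-assay variation was within ±2-fold, judged from a standard compound.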
# HeLa [2] = experiment: Antiviral activities in a cell culture HIV-1 infectivity inhibition assay using HeLa cells; assay type: functional; details: Homo sapiens
# HeLa [3] = experiment: Antiviral activities in a cell culture HIV-1 infectivity inhibition assay using HeLa cells plus 50% normal human serum; assay type: functional
pIC50 [1],IC90 (HeLa [2]),SMILES,IC90 (HeLa [3])
9.70,< 0.14 nM,CCn1nc(Cc2cccc3ccccc23)cc1C1CCN(C[C@H]2CN([C@@H](C(=O)O)C(C)(C)C)C[C@@H]2c2cccc(F)c2)CC1,11 nM
8.64,33 nM,CCn1nc(CC2CCCCC2)cc1C1CCN(C[C@H]2CN([C@@H](C(=O)O)C(C)C)C[C@@H]2c2cccc(F)c2)CC1,> 300 nM
9.70,< 0.14 nM,CCn1nc(Cc2ccc(OC3CC3)cc2)cc1C1CCN(C[C@H]2CN([C@@H](C(=O)O)C3CCCCC3)C[C@@H]2c2cccc(F)c2)CC1,33 nM
9.30,1.2 nM,CCn1nc(Cc2ccc(Oc3ccccc3)cc2)cc1C1CCN(C[C@H]2CN([C@@H](C(=O)O)C3CCCCC3)C[C@@H]2c2cccc(F)c2)CC1,100 nM
9.05,< 0.14 nM,CCn1nc(Cc2ccc(OC)c(C#N)c2)cc1C1CCN(C[C@H]2CN([C@@H](C(=O)O)C(C)(C)C)C[C@@H]2c2cccc(F)c2)CC1,33 nM
8.30,100 nM,CCn1nc(Cc2ccc(F)cc2F)cc1C1CCN(C[C@H]2CN([C@@H](C(=O)O)C(C)C)C[C@@H]2c2cccc(F)c2)CC1,> 300 nM
9.30,< 0.14 nM,CC[C@H](C)[C@H](C(=O)O)N1C[C@H](CN2CCC(c3cc(Cc4ccc(OC)c(C#N)c4)nn3CC)CC2)[C@@H](c2cccc(F)c2)C1,33 nM
9.15,< 0.14 nM,CCOc1ccc(Cc2cc(C3CCN(C[C@H]4CN([C@@H](C(=O)O)C(C)(C)C)C[C@@H]4c4cccc(F)c4)CC3)n(CC)n2)cc1F,11 nM
8.96,3.7 nM,CCn1nc(Cc2ccc(F)c(F)c2)cc1C1CCN(C[C@H]2CN([C@@H](C(=O)O)C(C)C)C[C@@H]2c2cccc(F)c2)CC1,300 nM
9.22,1.2 nM,CCn1nc(Cc2ccc(OC(F)(F)F)cc2)cc1C1CCN(C[C@H]2CN([C@@H](C(=O)O)C(C)(C)C)C[C@@H]2c2cccc(F)c2)CC1,100 nM
9.52,< 0.14 nM,CC[C@H](C)[C@H](C(=O)O)N1C[C@H](CN2CCC(c3cc(Cc4ccc5ccccc5c4)nn3CC)CC2)[C@@H](c2cccc(F)c2)C1,300 nM
9.10,3.7 nM,CCn1nc(Cc2ccc(OC(F)(F)F)cc2)cc1C1CCN(C[C@H]2CN([C@@H](C(=O)O)C(C)C)C[C@@H]2c2cccc(F)c2)CC1,300 nM
9.30,< 0.14 nM,CCn1nc(Cc2ccccc2F)cc1C1CCN(C[C@H]2CN([C@@H](C(=O)O)C3CCCCC3)C[C@@H]2c2cccc(F)c2)CC1,33 nM
8.96,3.7 nM,CCn1nc(CC2CCCCC2)cc1C1CCN(C[C@H]2CN([C@@H](C(=O)O)C(C)(C)C)C[C@@H]2c2cccc(F)c2)CC1,300 nM
9.00,< 0.14 nM,CCn1nc(Cc2cccc(C#N)c2)cc1C1CCN(C[C@H]2CN([C@@H](C(=O)O)C(C)(C)C)C[C@@H]2c2cccc(F)c2)CC1,11 nM
9.30,1.2 nM,CC[C@@H](C)[C@H](C(=O)O)N1C[C@H](CN2CCC(c3cc(Cc4ccc(-c5ccccc5)cc4)nn3CC)CC2)[C@@H](c2cccc(F)c2)C1,300 nM
9.52,< 0.14 nM,CC[C@H](C)[C@H](C(=O)O)N1C[C@H](CN2CCC(c3cc(Cc4ccc(C)cc4)nn3CC)CC2)[C@@H](c2cccc(F)c2)C1,11 nM
9.22,1.2 nM,CCn1nc(Cc2ccc(OC3CCC3)cc2)cc1C1CCN(C[C@H]2CN([C@@H](C(=O)O)C(C)C)C[C@@H]2c2cccc(F)c2)CC1,100 nM
–,–,CCn1nc(Cc2ccccc2)cc1C1CCN(C[C@H]2CN([C@@H](C(=O)O)C3CCCCC3)C[C@@H]2c2cccc(F)c2)CC1,100 nM
8.96,33 nM,CCn1nc(Cc2ccc(F)cc2)cc1C1CCN(C[C@H]2CN([C@@H](C(=O)O)C3CCCCC3)C[C@@H]2c2cccc(F)c2)CC1,–
